In article PMC5788414 (Journal of Medicinal Chemistry, 2017):
Each block holds one compound with its values, some of them ahead of it. Peptide text beside a SMILES is read from it. * marks the point of attachment. Cbz = O=C(OCc1ccccc1)*

Tests used:
[1] = system: RS4;11 acute leukemia cell line; experiment: Cell growth inhibition; format: cell-based, human; conditions: for times less potent than 15 in cell growth inhibition: comparator 15; for times more potent than 9 in cell growth inhibition: comparator 9; for times less potent than 23 in cell growth inhibition: comparator 23
[2] = system: BRD2, BRD3, and BRD4 proteins; experiment: Western blotting of BET protein levels in RS4; format: cell-based, human; conditions: RS4;11 cells; for Effect of pretreatment on degradation of BRD2, BRD3, and BRD4 induced by 23: 2 h pretreatment, then 3 h treatment with 23 at 1 nM
BRD4 = BRD4 (Homo sapiens, UniProt O60885); experiment: Western blotting of BRD4 protein level in RS4; format: cell-based; conditions: RS4;11 cells, 3 h treatment, Western blot
How it was run: (§1)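 RS4;11 cells (2 × 10⁶/well) were treated with the test compound at the indicated concentrations for 3 h or 24 h. Cells were lysed in RIPA buffer with protease inhibitors. Lysate (20 μg per lane) was separated by SDS–PAGE, blotted onto PVDF, and probed with BRD2, BRD3 and BRD4 antibodies, with GAPDH as the loading control.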

BRD3 = BRD3 (Homo sapiens, UniProt Q15059); experiment: Western blotting of BRD3 protein level in RS4; format: cell-based; conditions: RS4;11 cells, 3 h treatment, Western blot
How it was run: as §1

BRD2 = BRD2 (Homo sapiens, UniProt P25440); experiment: Western blotting of BRD2 protein level in RS4; format: cell-based; conditions: RS4;11 cells, 3 h treatment, Western blot
How it was run: as §1

BRD2, BRD3, and BRD4 = experiment: FP-based competitive binding assays, BET proteins overall; conditions: binding to BRD2, BRD3, BRD4; comparator 8

Chain of BRD2 (P25440 whole entry): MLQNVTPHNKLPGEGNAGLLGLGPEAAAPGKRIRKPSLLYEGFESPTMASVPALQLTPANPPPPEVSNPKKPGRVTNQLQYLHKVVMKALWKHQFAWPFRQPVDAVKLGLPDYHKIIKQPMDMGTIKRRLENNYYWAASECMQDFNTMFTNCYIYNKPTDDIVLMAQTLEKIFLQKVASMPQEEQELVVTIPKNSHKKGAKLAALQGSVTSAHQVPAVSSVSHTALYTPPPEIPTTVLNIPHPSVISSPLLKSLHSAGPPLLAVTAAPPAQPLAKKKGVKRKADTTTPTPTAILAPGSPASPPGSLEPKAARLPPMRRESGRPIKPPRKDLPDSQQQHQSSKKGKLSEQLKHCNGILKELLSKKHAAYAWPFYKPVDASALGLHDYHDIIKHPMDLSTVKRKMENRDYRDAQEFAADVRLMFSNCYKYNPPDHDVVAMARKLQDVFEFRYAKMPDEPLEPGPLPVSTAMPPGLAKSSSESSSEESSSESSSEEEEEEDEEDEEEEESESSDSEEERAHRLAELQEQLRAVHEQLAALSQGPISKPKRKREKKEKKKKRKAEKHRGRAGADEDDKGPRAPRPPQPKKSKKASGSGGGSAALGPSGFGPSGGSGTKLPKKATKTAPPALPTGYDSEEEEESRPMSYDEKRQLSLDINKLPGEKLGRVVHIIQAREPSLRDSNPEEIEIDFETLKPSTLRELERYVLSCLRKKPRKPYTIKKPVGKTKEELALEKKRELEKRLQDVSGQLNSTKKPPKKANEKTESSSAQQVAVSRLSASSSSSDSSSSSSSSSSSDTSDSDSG
Chain of BRD3 (Q15059 whole entry): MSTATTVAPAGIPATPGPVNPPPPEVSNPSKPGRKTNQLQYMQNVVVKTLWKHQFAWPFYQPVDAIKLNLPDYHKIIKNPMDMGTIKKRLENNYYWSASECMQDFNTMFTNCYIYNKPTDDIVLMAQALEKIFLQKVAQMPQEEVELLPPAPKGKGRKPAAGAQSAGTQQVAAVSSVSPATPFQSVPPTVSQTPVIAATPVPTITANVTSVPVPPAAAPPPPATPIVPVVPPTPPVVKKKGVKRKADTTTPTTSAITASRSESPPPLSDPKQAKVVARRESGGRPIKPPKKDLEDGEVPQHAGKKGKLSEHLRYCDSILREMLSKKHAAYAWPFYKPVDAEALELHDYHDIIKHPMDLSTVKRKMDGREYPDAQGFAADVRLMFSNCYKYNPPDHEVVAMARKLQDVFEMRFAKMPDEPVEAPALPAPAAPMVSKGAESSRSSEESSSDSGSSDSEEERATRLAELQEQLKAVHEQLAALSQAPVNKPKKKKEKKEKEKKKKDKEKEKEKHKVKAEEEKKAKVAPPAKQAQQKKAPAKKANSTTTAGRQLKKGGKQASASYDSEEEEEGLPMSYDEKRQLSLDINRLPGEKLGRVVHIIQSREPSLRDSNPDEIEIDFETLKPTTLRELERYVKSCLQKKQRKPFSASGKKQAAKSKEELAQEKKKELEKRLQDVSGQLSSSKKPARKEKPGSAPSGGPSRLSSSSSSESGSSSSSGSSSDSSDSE

Compound: 4-((3-Cyclopropyl-1-ethyl-1H-pyrazol-5-yl)amino)-7-(3,5-dimethylisoxazol-4-yl)-N-(2-((2-(2,6-dioxopiperidin-3-yl)-1,3-dioxoisoindolin-4-yl)amino)ethyl)-6-methoxy-9H-pyrimido[4,5-b]indole-2-carboxamide [Compound 17]
times less potent than 15 in cell growth inhibition [1]: 10 times

Compound: 4-((3-Cyclopropyl-1-ethyl-1H-pyrazol-5-yl)amino)-7-(3,5-dimethylisoxazol-4-yl)-N-(3-((2-(2,6-dioxopiperidin-3-yl)-1,3-dioxoisoindolin-4-yl)amino)propyl)-6-methoxy-9H-pyrimido[4,5-b]indole-2-carboxamide [Compound 16]
times less potent than 15 in cell growth inhibition [1]: 5 times

Compound: CCn1nc(C2CC2)cc1Nc1nc(C(=O)NCCCCNC(=O)COc2cccc3c2C(=O)N(C2CCC(=O)NC2=O)C3=O)nc2[nH]c3cc(-c4c(C)noc4C)c(OC)cc3c12 (stereo not shown) [Compound 9, 4-((3-Cyclopropyl-1-ethyl-1H-pyrazol-5-yl)amino)-7-(3,5-dimethylisoxazol-4-yl)-N-(4-(2-((2-(2,6-dioxopiperidin-3-yl)-1,3-dioxoisoindolin-4-yl)oxy)acetamido)butyl)-6-methoxy-9H-pyrimido[4,5-b]indole-2-carboxamide]
times more potent than 8 in cell growth inhibition ([1]; comparator 8): 6 times
Lowest concentrations effective in decreasing the level of BRD2, BRD3, and BRD4 proteins ([2]; 3 h treatment, Western blot): 3 to 10 nM

Compound: CCn1nc(C2CC2)cc1Nc1nc(C(=O)NCCCCNC(=O)CNc2cccc3c2C(=O)N(C2CCC(=O)NC2=O)C3=O)nc2[nH]c3cc(-c4c(C)noc4C)c(OC)cc3c12 (stereo not shown) [Compound 10, 4-((3-Cyclopropyl-1-ethyl-1H-pyrazol-5-yl)amino)-7-(3,5-dimethylisoxazol-4-yl)-N-(4-(2-((2-(2,6-dioxopiperidin-3-yl)-1,3-dioxoisoindolin-4-yl)amino)acetamido)butyl)-6-methoxy-9H-pyrimido[4,5-b]indole-2-carboxamide]
times more potent than 9 in cell growth inhibition [1]: 2 times

Compound: CCn1nc(C2CC2)cc1Nc1nc(C(=O)NCCCCCCCOc2cccc3c2C(=O)N(C2CCC(=O)NC2=O)C3=O)nc2[nH]c3cc(-c4c(C)noc4C)c(OC)cc3c12 (stereo not shown) [Compound 11, 4-((3-Cyclopropyl-1-ethyl-1H-pyrazol-5-yl)amino)-7-(3,5-dimethylisoxazol-4-yl)-N-(7-((2-(2,6-dioxopiperidin-3-yl)-1,3-dioxoisoindolin-4-yl)oxy)heptyl)-6-methoxy-9H-pyrimido[4,5-b]indole-2-carboxamide]
times more potent than 9 in cell growth inhibition [1]: 10 times

Compound: CCn1nc(C2CC2)cc1Nc1nc(C(=O)NCCCCCCCNc2cccc3c2C(=O)N(C2CCC(=O)NC2=O)C3=O)nc2[nH]c3cc(-c4c(C)noc4C)c(OC)cc3c12 (stereo not shown) [Compound 12, 4-((3-Cyclopropyl-1-ethyl-1H-pyrazol-5-yl)amino)-7-(3,5-dimethylisoxazol-4-yl)-N-(7-((2-(2,6-dioxopiperidin-3-yl)-1,3-dioxoisoindolin-4-yl)amino)heptyl)-6-methoxy-9H-pyrimido[4,5-b]indole-2-carboxamide]
times more potent than 10 in cell growth inhibition ([1]; comparator 10): 10 times

Compound: CCn1nc(C2CC2)cc1Nc1nc(C(=O)NCCCCCCNc2cccc3c2C(=O)N(C2CCC(=O)NC2=O)C3=O)nc2[nH]c3cc(-c4c(C)noc4C)c(OC)cc3c12 (stereo not shown) [Compound 13, 4-((3-Cyclopropyl-1-ethyl-1H-pyrazol-5-yl)amino)-7-(3,5-dimethylisoxazol-4-yl)-N-(6-((2-(2,6-dioxopiperidin-3-yl)-1,3-dioxoisoindolin-4-yl)amino)hexyl)-6-methoxy-9H-pyrimido[4,5-b]indole-2-carboxamide]
times less potent than 12 in cell growth inhibition ([1]; comparator 12): 3 times

Compound: CCn1nc(C2CC2)cc1Nc1nc(C(=O)NCCCCNc2cccc3c2C(=O)N(C2CCC(=O)NC2=O)C3=O)nc2[nH]c3cc(-c4c(C)noc4C)c(OC)cc3c12 (stereo not shown) [Compound 15, 4-((3-Cyclopropyl-1-ethyl-1H-pyrazol-5-yl)amino)-7-(3,5-dimethylisoxazol-4-yl)-N-(4-((2-(2,6-dioxopiperidin-3-yl)-1,3-dioxoisoindolin-4-yl)amino)butyl)-6-methoxy-9H-pyrimido[4,5-b]indole-2-carboxamide]
times less potent than 14 in cell growth inhibition ([1]; comparator 14): ~3 times

Compound: CCn1nc(C2CC2)cc1Nc1nc(C(=O)NCCOCCCc2cccc3c2C(=O)N(C2CCC(=O)NC2=O)C3=O)nc2[nH]c3cc(-c4c(C)noc4C)c(OC)cc3c12 (stereo not shown) [Compound 19, 4-((3-Cyclopropyl-1-ethyl-1H-pyrazol-5-yl)amino)-7-(3,5-dimethylisoxazol-4-yl)-N-(2-(3-(2-(2,6-dioxopiperidin-3-yl)-1,3-dioxoisoindolin-4-yl)propoxy)ethyl)-6-methoxy-9H-pyrimido[4,5-b]indole-2-carboxamide]
times less potent than 18 in cell growth inhibition ([1]; comparator 18): 2 times

Lowest concentration effective in decreasing the level of BRD4 protein (BRD4): 0.3 nM
Lowest concentration effective in decreasing the level of BRD3 protein (BRD3): 0.1 nM
Lowest concentration effective in decreasing the level of BRD2 protein (BRD2): 0.3 nM
Compound: CCn1nc(C2CC2)cc1Nc1nc(C(=O)NCCCCCCc2cccc3c2CN(C2CCC(=O)NC2=O)C3=O)nc2[nH]c3cc(-c4c(C)noc4C)c(OC)cc3c12 (stereo not shown) [Compound 21, 4-((3-Cyclopropyl-1-ethyl-1H-pyrazol-5-yl)amino)-7-(3,5-dimethylisoxazol-4-yl)-N-(6-(2-(2,6-dioxopiperidin-3-yl)-1-oxoisoindolin-4-yl)hexyl)-6-methoxy-9H-pyrimido[4,5-b]indole-2-carboxamide]

Compound: CCn1nc(C2CC2)cc1Nc1nc(C(=O)NCCOCCCc2cccc3c2CN(C2CCC(=O)NC2=O)C3=O)nc2[nH]c3cc(-c4c(C)noc4C)c(OC)cc3c12 (stereo not shown) [Compound 22, 4-((3-Cyclopropyl-1-ethyl-1H-pyrazol-5-yl)amino)-7-(3,5-dimethylisoxazol-4-yl)-N-(2-(3-(2-(2,6-dioxopiperidin-3-yl)-1-oxoisoindolin-4-yl)propoxy)ethyl)-6-methoxy-9H-pyrimido[4,5-b]indole-2-carboxamide]
times less potent than 19 in cell growth inhibition ([1]; comparator 19): 2 times

Lowest concentration effective in decreasing the level of BRD4 protein (BRD4): 3 nM
Lowest concentration effective in decreasing the level of BRD3 protein (BRD3): 1 nM
Lowest concentration effective in decreasing the level of BRD2 protein (BRD2): 3 nM
Compound: CCn1nc(C2CC2)cc1Nc1nc(C(=O)NCCCCc2cccc3c2CN(C2CCC(=O)NC2=O)C3=O)nc2[nH]c3cc(-c4c(C)noc4C)c(OC)cc3c12 (stereo not shown) [Compound 24, 4-((3-Cyclopropyl-1-ethyl-1H-pyrazol-5-yl)amino)-7-(3,5-dimethylisoxazol-4-yl)-N-(4-(2-(2,6-dioxopiperidin-3-yl)-1-oxoisoindolin-4-yl)butyl)-6-methoxy-9H-pyrimido[4,5-b]indole-2-carboxamide]
times less potent than 23 in cell growth inhibition [1]: 19 times

Lowest concentration effective in decreasing the level of BRD4 protein (BRD4): 10 nM
Lowest concentration effective in decreasing the level of BRD3 protein (BRD3): 10 nM
Lowest concentration effective in decreasing the level of BRD2 protein (BRD2): less potent and effective
Compound: CCn1nc(C2CC2)cc1Nc1nc(C(=O)NCCCc2cccc3c2CN(C2CCC(=O)NC2=O)C3=O)nc2[nH]c3cc(-c4c(C)noc4C)c(OC)cc3c12 (stereo not shown) [Compound 25, 4-((3-Cyclopropyl-1-ethyl-1H-pyrazol-5-yl)amino)-7-(3,5-dimethylisoxazol-4-yl)-N-(3-(2-(2,6-dioxopiperidin-3-yl)-1-oxoisoindolin-4-yl)propyl)-6-methoxy-9H-pyrimido[4,5-b]indole-2-carboxamide]
times less potent than 23 in cell growth inhibition [1]: 188 times

Compound: CCn1nc(C2CC2)cc1Nc1nc(C(=O)NCCCCCc2cccc3c2CN(C2CCC(=O)N(C)C2=O)C3=O)nc2[nH]c3cc(-c4c(C)noc4C)c(OC)cc3c12 (stereo not shown) [Compound 26, 4-((3-Cyclopropyl-1-ethyl-1H-pyrazol-5-yl)amino)-7-(3,5-dimethylisoxazol-4-yl)-6-methoxy-N-(5-(2-(1-methyl-2,6-dioxopiperidin-3-yl)-1-oxoisoindolin-4-yl)pentyl)-9H-pyrimido[4,5-b]indole-2-carboxamide]
times less potent than 23 in cell growth inhibition [1]: > 600 times
Effect on the level of BRD2, BRD3, and BRD4 proteins ([2]; 3 h treatment, Western blot): fails to induce degradation

times less potent than 8 in binding affinity (BRD2, BRD3, and BRD4): > 100 times
Compound: CNC(=O)c1ncc2c(n1)[nH]c1cc(-c3c(C)noc3C)c(OC)cc12 [Compound 28, 7-(3,5-Dimethylisoxazol-4-yl)-6-methoxy-N-methyl-9H-pyrimido[4,5-b]indole-2-carboxamide]

Compound: CC(C)C[C@@H](C=O)NC(=O)[C@H](CC(C)C)NC(=O)[C@H](CC(C)C)NC(=O)OCc1ccccc1 [MG-132, reference compound] (Cbz-Leu-Leu-Leu-aldehyde)
Effect of pretreatment on degradation of BRD2, BRD3, and BRD4 induced by 23 [2]: completely block

Compound: NS(=O)(=O)OC[C@@H]1C[C@@H](n2ccc3c(N[C@H]4CCc5ccccc54)ncnc32)C[C@@H]1O [MLN4924, reference compound]
Effect of pretreatment on degradation of BRD2, BRD3, and BRD4 induced by 23 [2]: completely block

Compound: Nc1cccc2c1CN(C1CCC(=O)NC1=O)C2=O (stereo not shown) [lenalidomide, reference compound]
Effect of pretreatment on degradation of BRD2, BRD3, and BRD4 induced by 23 [2]: effectively blocks
